# Source: PubChem
# UPR XBP1 act: activators of adaptive XBP1 UPR arm, primary screen, cell-based, CHO-XBP1 luciferase reporter, luminescence, uHTS | IRE1-XBP1 UPR activation; percent of tunicamycin response, DMSO as zero | 330,000 tested, 0.33% active | AID 463104, 2010 | activation, % at 20 µM;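 active = versus positive control, 20 µM dose yields 30% or more activation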;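 also: 100% = tunicamycin at 10 µg/mL and 0% = DMSO only wells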
#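 Assay system: CHO-XBP1 luciferase reporter cells; Schedule: 6 h treatment, 37 °C; Detection: glow luminescence from Steady-Glo reagent; Benchmarks: high control tunicamycin 10 µg/mL final, low control DMSO vehicle only.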
# PfM18AAP inh: PfM18AAP inhibitors, malaria aminopeptidase, primary screen, biochemical, QFRET, recombinant enzyme | M18 aspartyl aminopeptidase (Plasmodium falciparum 3D7) | H-Glu-NHMec fluorogenic cleavage | inhibition, % at 7.35 µM | 290,000 tested, 1.2% active | AID 1822, 2009;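 active = inhibition above the campaign mean inhibition over all tested compounds plus 3 SD, cut at about 28% in these data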;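 also: 0% = plate median of test compound wells and 100% = 2 mM ZnCl2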
# CHOP inh: inhibitors of CHOP promoter induction, primary screen, cell-based, unfolded protein response, luciferase reporter. 220,000 tested, 3.8% active. AID 2732, 2010. inhibition, % at 10 µM. CHO-K1 CHOP-promoter luciferase, tunicamycin-induced, 15-18 h;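 active = compounds that reduced the stress-induced luciferase reporter signal by more than about 70% of percent inhibition, limit read from the data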;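 also: 0% = tunicamycin plus vehicle and 100% = wells without tunicamycin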
# CHOP UPR activ: activators of apoptotic CHOP UPR arm, primary screen, cell-based, CHO-CHOP luciferase reporter, luminescence, uHTS | UPR activation; percent of tunicamycin response over DMSO baseline | 330,000 tested, 0.34% active | activation, % at 10 µM;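 active = at 10 µM dose, activation of 40% or more, normalized to positive control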;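 also: 100% = tunicamycin at 10 µg/mL and 0% = DMSO alone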
#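 System: CHO CHOP reporter cells. Amount: 500 cells per well. Buffer or medium: F12 medium, 10% FBS. Compound dosing: one dose, 10 µM in 0.5% DMSO. Incubation: 6 h compound exposure at 37 °C after overnight seeding. Technique: Steady-Glo luciferase luminescence. Benchmarks: tunicamycin and DMSO controls.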
# p97 inhibitor: inhibitors of human p97 ATPase, primary screen, biochemical; inhibition, % at 8 µM; 220,000 tested, 0.42% active; recombinant p97 ATPase, Kinase-Glo ATP luminescence, 3 h; AID 1481, 2009; in the data active = inhibition above about 15%;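 also: 0% = DMSO vehicle and 100% = wells lacking enzyme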
# Target sequence (P55072 whole entry, looked up): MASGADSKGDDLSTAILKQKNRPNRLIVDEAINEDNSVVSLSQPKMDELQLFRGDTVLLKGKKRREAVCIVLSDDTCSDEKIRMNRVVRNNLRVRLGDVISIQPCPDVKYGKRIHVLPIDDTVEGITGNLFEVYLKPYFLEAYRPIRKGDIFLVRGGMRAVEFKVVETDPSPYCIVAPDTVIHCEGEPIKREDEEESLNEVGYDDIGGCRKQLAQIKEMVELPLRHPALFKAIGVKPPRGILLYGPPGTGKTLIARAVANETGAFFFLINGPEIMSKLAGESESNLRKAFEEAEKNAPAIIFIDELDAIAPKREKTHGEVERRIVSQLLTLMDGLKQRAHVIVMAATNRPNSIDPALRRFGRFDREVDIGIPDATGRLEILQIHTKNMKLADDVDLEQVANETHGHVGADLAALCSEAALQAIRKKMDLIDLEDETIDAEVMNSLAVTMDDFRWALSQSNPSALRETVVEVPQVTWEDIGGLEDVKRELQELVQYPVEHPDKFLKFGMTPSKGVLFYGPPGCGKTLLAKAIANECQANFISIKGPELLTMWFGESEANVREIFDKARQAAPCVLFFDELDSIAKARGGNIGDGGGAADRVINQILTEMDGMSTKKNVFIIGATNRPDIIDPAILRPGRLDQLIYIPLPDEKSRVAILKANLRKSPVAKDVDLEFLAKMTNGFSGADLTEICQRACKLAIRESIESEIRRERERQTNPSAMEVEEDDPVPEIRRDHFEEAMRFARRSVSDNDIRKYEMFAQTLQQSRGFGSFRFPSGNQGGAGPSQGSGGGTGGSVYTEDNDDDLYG
# HCV NS3 hel inh: inhibitors of HCV NS3 helicase, primary screen, biochemical, Cy5 molecular beacon fluorescence; inhibition, % at 10.9 µM; 290,000 tested, 0.56% active; NS3 helicase DNA unwinding;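 active = inhibition above the mean of all tested compounds plus 3 SD, set per campaign, cut at about 35% in these data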;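 also: 0% = DMSO wells and 100% = thioflavine S control wells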
#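 Measured by: Cy5 fluorescence, 0 and 60 min reads / Assay system: NS3 helicase fragment of HCV / Control set: low DMSO, high thioflavine S at 110 µM / Times: 1 h reaction at 25 °C, ATP-initiated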
# Numbers without * were called inactive; nt = not tested or not shown. Only some compounds are listed: those with a hit (about 4.5% of all), similar ones and a draw of the others.
SMILES,UPR XBP1 act,PfM18AAP inh,CHOP inh,CHOP UPR activ,p97 inhibitor,HCV NS3 hel inh
Cc1ccnc(Sc2ccc([N+](=O)[O-])cc2[N+](=O)[O-])n1,-2,4,-14,11,16*,1
O=C(Nc1ccccc1N1CCCCC1)c1cnccn1,4,2,80*,-3,2,5
Cc1cc(C)cc(N2C(N)=NC(N)=NC2c2ccccc2F)c1 (stereo unspecified),-1,-2,nt,1,nt,-32
Cc1ccc(C2=Nc3ccccc3N=C(C(Cl)Cl)C2)cc1,-6,-1,84*,-4,-13,9
COc1ccc(OCc2nnc(SCC(=O)c3c(N)n(C)c(=O)n(C)c3=O)n2-c2ccccc2F)cc1,-1,5,8,-2,3,-2
Cc1oc2ccc(O)c(CN3CCOCC3)c2c1C(=O)c1ccc(Cl)cc1,6,10,71*,1,0,-13
O=C(c1ccccc1)c1ccc2nc(-c3ccco3)c(-c3ccco3)nc2c1,-1,15,72*,8,8,34
COc1ccc(N2CCN(S(=O)(=O)c3ccc4c(c3)CCCC4)CC2)c([N+](=O)[O-])c1,-4,-13,71*,6,-5,2
Cc1ccc(NC(=O)COC(=O)CC2CCCC2)cc1Cl,1,2,72*,0,1,-3
COc1cc(OC)c2c(=O)cc(-c3ccccc3)oc2c1,7,5,-27,5,-6,6
COc1cc2[nH]c(=S)nc(NCc3cccnc3)c2cc1OC,-1,30*,nt,-1,nt,-8
O=[N+]([O-])c1ccc(/C=N/n2cnc3ccccc32)s1,6,0,83*,16,4,-9
CCC1(C)NC(=O)N(CC(=O)NCC(=O)Nc2c(C)cc(C)cc2C)C1=O (stereo unspecified),2,nt,nt,0,nt,nt
C/C(=N/NC(=O)c1ccc(C)s1)c1ccncc1,-3,2,nt,2,nt,-6
COc1ccc(Cl)cc1NC(=O)C/C(C)=N/NC(=O)c1ccc(O)cc1,-3,0,nt,1,nt,-4
Cc1cc(C)c2c(=O)cc(C(=O)NCc3ccccc3)oc2c1,-5,-2,nt,0,nt,-4
O=C(c1ccc(Cn2c(=S)[nH]c3cc4c(cc3c2=O)OCO4)cc1)N1CCN(c2ncccn2)CC1,-3,6,53,2,3,-3
O=C(Nc1nc2ccccc2s1)C1CCN(S(=O)(=O)c2cc([N+](=O)[O-])ccc2Cl)CC1,5,28*,83*,6,-3,5
COc1ccc(C2C(C(=O)c3ccc(C)o3)=C(O)C(=O)N2Cc2ccco2)cc1OC (stereo unspecified),1,15,nt,0,nt,14
C=CCNC(N)=S,-4,-4,nt,1,nt,0
COc1ccc(N=C2S/C(=C\c3ccc(OCC(=O)O)cc3)C(=O)N2CCc2c[nH]c3ccccc23)cc1,-5,2,-9,-2,-2,-14
CC(C)Oc1ccc(C(=O)Nc2ccc(N3CCCC3)cc2)cc1,-2,7,73*,-2,3,-57
O=C(c1ccc(=O)[nH]c1)N1CCN(S(=O)(=O)c2ccccc2)CC1,-7,-3,nt,-1,nt,-2
CCC(c1n[nH]c(=S)n1-c1ccccc1)N(C)C (stereo unspecified),2,31*,-16,0,-6,7
Oc1ccc(Nc2nc(-c3ccc(O)cc3)cs2)cc1,12,8,21,5,15*,28
Cc1ccc(/C=C2\SC(=S)N(CC(=O)Nc3cccnc3)C2=O)cc1,-1,11,86*,0,3,6
CC(C)Nc1nc(NC(C)C)nc(Oc2ccc(=O)n(C)n2)n1,-3,1,-2,1,0,-9
